Screening results deposited in PubChem BioAssay by several laboratories.
A selection: hits, their analogues and other compounds. The true share with any hit is near 1.4%.
NR2E3 ag-1: agonists of human nuclear receptor NR2E3; Q9Y5X4; GST-NR2E3/biotin-RetCOR TR-FRET, 1536-well; inhibition of corepressor binding, % at 4.78 µM; 320,000 tested, 0.12% active;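 active = percent inhibition above the cutoff of mean plus 3 SD of all tested compounds, set per screening campaign, cut at about 20% in these data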;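 note: 0% = DMSO wells and 100% = biotin wells as full block of FRET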
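Material – GST-tagged NR2E3 plus biotinylated RetCOR corepressor · Quantity – NR2E3 fusion 1.35 nM · Times – 5 h incubation at 4 °C · Medium – pH 7.5 Tris-based buffer · Technique – TR-FRET, Eu(K)-anti-GST donor, streptavidin-D2 acceptor, ex 340, em 617/671 nm · Benchmarks – high control biotin, low control 0.6% DMSO · Format – 1536-well plates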
NR1D1 modulator: modulates human Rev-erb alpha binding to DNA. P20393. Rev-erbα–FITC-DNA binding, fluorescence polarization, 90 min. activity, % at 10 µM. 370,000 tested, 0.79% active. AID 1259318;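 active = activity above about 14%, limit read from the data; passing the limit was not always enough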;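 note: 0% = DMSO wells with 35 nM protein and 100% = DMSO wells with 750 nM protein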
Target sequence (P20393 whole entry, looked up): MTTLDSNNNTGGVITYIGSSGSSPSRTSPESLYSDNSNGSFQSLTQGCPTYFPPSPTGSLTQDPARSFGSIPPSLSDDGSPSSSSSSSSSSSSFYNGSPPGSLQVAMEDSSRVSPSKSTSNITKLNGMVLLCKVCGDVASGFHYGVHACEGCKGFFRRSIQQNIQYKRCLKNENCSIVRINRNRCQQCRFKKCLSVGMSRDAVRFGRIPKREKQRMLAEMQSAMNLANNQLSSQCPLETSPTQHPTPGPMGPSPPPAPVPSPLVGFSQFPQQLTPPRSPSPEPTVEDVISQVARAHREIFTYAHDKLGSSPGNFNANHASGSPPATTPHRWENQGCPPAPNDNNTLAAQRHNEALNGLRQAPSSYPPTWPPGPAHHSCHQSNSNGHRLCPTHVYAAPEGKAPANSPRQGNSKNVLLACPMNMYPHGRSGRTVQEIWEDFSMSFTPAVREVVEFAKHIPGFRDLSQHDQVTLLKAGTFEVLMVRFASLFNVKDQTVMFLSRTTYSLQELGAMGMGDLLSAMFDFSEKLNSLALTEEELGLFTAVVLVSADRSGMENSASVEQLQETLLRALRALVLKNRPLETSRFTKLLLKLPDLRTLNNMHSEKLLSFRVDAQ
PG9 Ab binder: small molecules binding HIV-1 gp120 antibody PG9; TR-FRET gp120-PG9 antibody binding; inhibition, % at 6.7 µM; 360,000 tested, 0.43% active; in the data active = inhibition above about 8.5%
NR2E3 ag-2: agonists of human NR2E3 nuclear receptor. Q9Y5X4. CHO-S Gal4-NCOR/VP16-NR2E3 two-hybrid, luciferase. inhibition of corepressor binding, % at 3.98 µM. 360,000 tested, 0.35% active. AID 602229;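 active = inhibition above the mean of all tested compounds plus 3 SD, cut at about 70% in these data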;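 note: 0% = DMSO with NR2E3 transfected cells and 100% = cells lacking NR2E3 construct; higher means lower luciferase signal from less NR2E3 corepressor binding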
NR2E3 ag confirm: confirmation of human NR2E3 agonists. shares compounds with NR2E3 ag-2. CHO-S mammalian two-hybrid NR2E3-NCOR, luciferase luminescence. inhibition, % at 3.98 µM. 2,300 tested, 51% active. AID 624378;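 active = average inhibition above a cutoff equal to the mean inhibition of all tested compounds plus one SD, cut at about 70% in these data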;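 note: 0% = DMSO in NR2E3 cells and 100% = DMSO in cells lacking NR2E3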
VP16 counter: counter-screen for NR2E3 agonists: GAL4-VP16 reporter inhibitors; shares compounds with NR2E3 ag-2; CHO-S GAL4-VP16 luciferase reporter, luminescence; inhibition, % at 3.98 µM; 2,300 tested, 29% active; AID 624379;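 active = mean inhibition above a cutoff equal to the average over all tested compounds plus one standard deviation, cut at about 70% in these data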;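 note: luciferase from a UAS reporter driven by GAL4-VP16 transactivation; 0% = DMSO with VP16-transfected cells and 100% = DMSO with cells lacking VP16; higher means less reporter light so more repression of VP16 activity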
Active calls of the source: *; x = no result shown.

SMILES	NR2E3 ag-1	NR1D1 modulator	PG9 Ab binder	NR2E3 ag-2	NR2E3 ag confirm	VP16 counter
CC[C@@H](O)C[C@H]1CCC[C@@]2(C[C@@H]3OC(=O)/C=C/[C@@](C)(O)[C@@H](O)[C@H](C)[C@@H](O)[C@H](OC4CCC(N(C)C)C(C)O4)[C@@H](O)[C@](C)(O)CCCCC/C=C/[C@@H]4CC(C)(C)O[C@@]4(O)C[C@H](O2)[C@H]3C)O1 (stereo partly specified)	x	-5.7	-3.5	89.3*	96.9*	87.1*
CCOC(=O)[C@]12Cc3cc(C)ccc3[C@H]1N(C1CCCCC1)C(=O)c1cc(OC)ccc12	x	-1.7	-0.1	94.9*	98.8*	42.9
C[C@@H]1C[C@H]2OC(=O)C3(CO3)[C@H]2[C@H](O)[C@]2(C)C(=O)C3OC3[C@@H]12 (stereo partly specified)	4.0	x	x	x	x	x
N#CC(C#N)=NNc1ccc(-n2ccc(C(F)(F)F)n2)cc1	1.6	-7.5	0.4	95.5*	17.9	67.6
CC(=O)OC(C)(C)/C=C/C(=O)C(C)(O)C1C(O)CC2(C)C3CC=C4C(CC(O)C(=O)C4(C)C)C3(C)C(=O)CC12C (stereo unspecified)	x	2.1	1.2	62.7	79.7*	47.6
CC(=O)c1cn(Cc2ccccc2C#N)c2ccccc12	1.6	0.1	-0.8	74.7*	87.9*	85.4*
c1cncc(-c2ccc3n2Cc2cnnn2-c2ccccc2-3)c1	x	-0.2	x	x	x	x
CC(=O)NC1CCSC1=O (stereo unspecified)	x	-6.5	x	x	x	x
O=Cc1cn(Cc2ccccc2F)c2ccccc12	-2.1	1.6	0.1	13.8	x	x
CC(C)NCC(O)c1ccccc1Cl (stereo unspecified)	x	-3.7	x	x	x	x
CN1CCc2cc3c(cc2C1O)OCO3 (stereo unspecified)	x	-4.5	x	x	x	x
S=C=NCc1ccccc1	x	6.1	x	x	x	x
COC(=O)C1(N(C)c2ccccc2)CCN(Cc2ccccc2)CC1	x	0.0	x	x	x	x
C[C@@H]1CC[C@H]2[C@@H](C)C(=O)O[C@@H]3OC4(C)CC[C@@H]1[C@]32OO4	x	-5.7	x	x	x	x
O=c1[nH]c2ccccc2n1C1CCN(C(CCc2ccccc2)c2nnnn2-c2ccc3c(c2)OCCO3)CC1 (stereo unspecified)	x	0.7	-1.7	47.6	50.7	14.6
CCC(=NCCOc1ccc(Cl)cc1)c1c(O)n(C)c(=O)n(C)c1=O	-0.5	-7.2	-0.3	79.2*	95.6*	82.9*
CN(C)c1ccc(/C=C/C=C/c2sc3ccccc3[n+]2C)cc1	-12.7	-5.7	-125.8	19.7	x	x
NCC(O)c1cccc(O)c1 (stereo unspecified)	x	3.2	x	x	x	x
COc1ccc2c(c1)[C@]13CCCC[C@H]1[C@H](C2)N(C)CC3	x	2.7	x	x	x	x
c1ccc2c(c1)[IH]c1ccccc1-2	x	-0.6	-0.2	100.5*	97.5*	88.0*
O=C(CN1C(=O)[C@@H](Cc2ccccc2)N=C(c2ccccc2)c2ccccc21)NC1CCCCC1	x	-3.1	x	x	x	x
N#CC1c2ccccc2-n2nncc2CN1C(=O)c1ccc([N+](=O)[O-])o1 (stereo unspecified)	x	0.3	x	x	x	x
O=C1C=C2C=C[C@@H]3C[C@@]2(O1)[C@H]1CCCCN31	x	5.8	x	x	x	x
CCC(C)C1NC(=O)C(NC(=O)C(CC(C)C)N(C)C(=O)C2CCCN2C(=O)C(C)O)C(C)OC(=O)C(Cc2ccc(OC)cc2)N(C)C(=O)C2CCCN2C(=O)C(CC(C)C)NC(=O)[C@H](C)C(=O)[C@H](C(C)C)OC(=O)CC1O (stereo partly specified)	x	0.6	-2.6	102.1*	98.7*	99.6*
CC(=O)c1cn(Cc2ccccc2F)c2ccccc12	x	1.3	-3.2	83.2*	90.1*	74.9*
SMILES	NR2E3 ag-1	NR1D1 modulator	PG9 Ab binder	NR2E3 ag-2	NR2E3 ag confirm	VP16 counter
CN(C)c1ccc(/C=C/c2cc[n+](C)c3ccccc23)cc1	x	7.2	-129.1	60.5	76.7*	37.5
COc1cc2c(cc1OC)[C@@H]1C(=O)c3ccc4c(c3O[C@@H]1CO2)C[C@H](C(C)C)O4	0.2	-1.1	-0.8	96.0*	99.8*	92.7*
CC1=C(N2CC2)C(=O)C(CO)=C(N2CC2)C1=O	x	-0.8	-27.6	58.9	99.4*	96.4*
Oc1c(Cl)c(Cl)c(Cl)c(Cl)c1Cl	-2.8	7.3	-0.1	98.3*	98.7*	91.8*
NC(=S)c1cn(C2OC(CO)C(O)C2O)c2ncnc(N)c12 (stereo unspecified)	-0.1	-2.3	-1.2	103.2*	98.2*	88.0*
CN1C(=O)[C@@]23C[C@]4(c5c[nH]c6ccccc56)c5ccccc5N(S(=O)(=O)c5ccccc5)[C@@H]4N2C(=O)[C@@H]1SS3	x	-0.7	x	x	x	x
Nc1ncnc2c1ccn2[C@@H]1O[C@H](CO)[C@@H](O)[C@H]1O	2.1	2.7	-0.2	99.6*	97.7*	88.6*
N#CC1c2ccccc2-n2nncc2CN1C(=O)c1cccnc1 (stereo unspecified)	x	9.6	x	x	x	x
CCOC(=O)[C@]12Cc3cc(OC)ccc3[C@H]1N(C1CCCCC1)C(=O)c1cc(OC)ccc12	x	4.0	0.2	-13.2	x	x
COc1cc2c(cc1OC)C1C(=O)c3ccc4c(c3OC1CO2)CC(C(C)C)O4 (stereo unspecified)	x	7.7	1.2	102.3*	96.2*	94.3*
C#CCCC[C@@H]1OC(=O)CNC(=O)C([C@@H](C)CC)NC(=O)[C@@H]2CCCN2C(=O)C([C@@H](C)CC)OC(=O)[C@H](Cc2ccccc2)N(C)C(=O)[C@H](C(C)C)NC(=O)C1(C)C (stereo partly specified)	x	3.3	-1.4	3.0	x	x
c1ccc2c(c1)-c1cccc3cccc-2c13	1.0	-5.3	1.3	-8.1	x	x
CCC(=NCCc1c[nH]c2ccccc12)c1c(O)n(C)c(=O)n(C)c1=O	6.0	-1.5	0.7	73.1*	86.6*	77.2*
CC(=NNC(=S)N1CC2CCC(CC2)C1)c1nccs1	x	1.0	1.4	96.1*	100.3*	84.8*
CCC(C)C(NC(=O)CCCNC(=O)CCC(=O)OC1O[C@H]2OC3(C)CC[C@H]4[C@H](C)CCC(C1C)C24OO3)C(=O)O (stereo partly specified)	2.2	-1.2	-0.6	95.1*	94.2*	70.8*
Cc1cc(C)n(-c2ccc(NN=C(C#N)C#N)cc2)n1	-0.9	3.6	-0.6	12.4	x	x
CCC(C)NC(=O)CCC(=O)OC1O[C@H]2OC3(C)CC[C@H]4[C@H](C)CCC(C1C)C24OO3 (stereo partly specified)	x	2.7	-0.9	102.8*	97.2*	74.7*
CC(=O)OC[C@]12CCC(C)=C[C@H]1O[C@@H]1[C@H](O)[C@@H](OC(C)=O)[C@@]2(C)[C@]12CO2	-0.7	3.6	1.0	102.2*	99.9*	99.2*
C=C[C@H]1CN2CC[C@H]1C[C@@H]2[C@@H](OC(=O)OCC)c1ccnc2ccc(OC)cc12	x	-5.2	x	x	x	x
